The source made the active and inactive calls. The calls are words filed in the database; no cut-off is given here.
Experiments:
Mus musculus [1] = test: Anticonvulsant activity in ip dosed CF-1 albino mouse assessed as protection from maximal electric shock-induced seizures; assay type: functional
Outline: (§1)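 ED50 and TD50 determined in male CF-1 mice after ip dosing (0.5% methylcellulose suspension) at the previously estimated time of peak effect. MES 50 mA, 60 Hz, 0.2 s. Groups of eight, with doses varied until at least three points fell between 10–90% protection or motor impairment. Regression gives ED50/TD50 with 95% confidence intervals; PI = TD50/ED50.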

Rattus norvegicus [2] = test: Neurotoxicity in Sprague-Dawley rat assessed as motor impairment at 30 mg/kg, po by rotarod test; assay type: toxicity, organism-based; design: dose 30 mg/kg, route oral; details: in vivo
Outline: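 Male Sprague–Dawley rats, four animals, oral 30 mg/kg in 0.5% methylcellulose/water. Motor impairment on the rotarod (failure to keep balance for 1 min) assessed alongside MES at five times from 0.25 to 4 h.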

Mus musculus [3] = test: Anticonvulsant activity in ip dosed CF-1 albino mouse assessed as protection from maximal electric shock-induced seizures measured after 4 hrs; assay type: functional; details: read-out: MED
Outline: (§2)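 Male CF-1 mice dosed ip at 30, 100 or 300 mg/kg, suspension in 0.5% methylcellulose/water. MES: corneal electrodes primed with electrolyte containing anaesthetic, 50 mA, 60 Hz, 0.2 s. Examined 0.5 and 4 h after dosing. Value is the minimum dose protecting half or more of the animals.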

Rattus norvegicus [4] = test: Anticonvulsant activity in po dosed Sprague-Dawley rat assessed as protection from maximum electric shock-induced seizures; assay type: functional
Outline: (§3)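 Male Sprague–Dawley rats dosed orally (0.5% methylcellulose suspension). MES 150 mA, 60 Hz, 0.2 s; rotarod impairment is failure to keep balance for 1 min. Groups of eight, at the previously estimated time of peak effect, with doses varied until at least three points fell in the 10–90% range. ED50/TD50 with 95% confidence intervals from regression; PI = TD50/ED50.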

Mus musculus [5] = test: Neurotoxicity in CF-1 albino mouse assessed as motor impairment at 300 mg/kg, ip measured after 4 hrs by rotarod test; assay type: toxicity, organism-based; design: dose 300 mg/kg, route intraperitoneal; details: in vivo
Outline: (§4)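 Rotarod neurotoxicity in male CF-1 mice given ip doses of 30, 100 or 300 mg/kg (0.5% methylcellulose suspension), examined 0.5 and 4 h after dosing. Impairment means failing to hold balance on the rod for 1 min. Value is the minimum dose causing toxicity in half or more of the animals; response comments are recorded.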

[6] = Neurotoxicity in po dosed Sprague-Dawley rat assessed as motor impairment measured at time of peak effect by rotarod test; assay type: toxicity, organism-based; details: in vivo; outline: as §3
[7] = Neurotoxicity in ip dosed CF-1 albino mouse assessed as motor impairment by rotarod test; assay type: toxicity, organism-based; details: in vivo
Mus musculus [8] = species on record: Mus musculus; test: Protective index, ratio of TD50 for CF-1 albino mouse to ED50 for CF-1 albino mouse assessed as protection from maximum electric shock-induced seizures; assay type: functional; outline: as §1
Rattus norvegicus [9] = test: Anticonvulsant activity in Sprague-Dawley rat assessed as protection from maximum electric shock-induced seizures at 30 mg/kg, po measured after 4 hrs; assay type: functional
Outline: (§5)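 Male Sprague–Dawley rats, four per group, given 30 mg/kg orally as a suspension in 0.5% methylcellulose/water. MES stimulus 150 mA, 60 Hz, 0.2 s via corneal electrodes. Tested at 0.25, 0.5, 1, 2 and 4 h; value is rats protected out of four.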

Mus musculus [10] = test: Neurotoxicity in CF-1 albino mouse assessed as motor impairment at 300 mg/kg, ip measured after 0.5 hrs by rotarod test; assay type: toxicity, organism-based; design: dose 300 mg/kg, route intraperitoneal; details: in vivo; outline: as §4
Rattus norvegicus [11] = species on record: Rattus norvegicus; test: Protective index, ratio of TD50 for Sprague-Dawley rat to ED50 for Sprague-Dawley rat assessed as protection from maximum electric shock-induced seizures; assay type: functional; outline: as §3
Rattus norvegicus [12] = test: Anticonvulsant activity in Sprague-Dawley rat assessed as protection from maximum electric shock-induced seizures at 30 mg/kg, po measured after 2 hrs; assay type: functional; outline: as §5
Rattus norvegicus [13] = test: Anticonvulsant activity in Sprague-Dawley rat assessed as protection from maximum electric shock-induced seizures at 30 mg/kg, po measured after 0.25 hrs; assay type: functional; outline: as §5
Rattus norvegicus [14] = test: Anticonvulsant activity in Sprague-Dawley rat assessed as protection from maximum electric shock-induced seizures at 30 mg/kg, po measured after 0.5 hrs; assay type: functional; outline: as §5
Mus musculus [15] = test: Anticonvulsant activity in CF-1 albino mouse assessed as protection from maximal electric shock-induced seizures at 300 mg/kg, ip measured after 0.5 hrs; assay type: functional, organism-based; design: dose 300 mg/kg; outline: as §2
Mus musculus [16] = test: Anticonvulsant activity in ip dosed maximal electric shock-induced CF-1 albino mouse assessed as time of peak effect; assay type: functional; outline: as §1
Rattus norvegicus [17] = test: Anticonvulsant activity in Sprague-Dawley rat assessed as protection from maximum electric shock-induced seizures at 30 mg/kg, po measured after 1 hr; assay type: functional; outline: as §5
Rattus norvegicus [18] = test: Anticonvulsant activity in po dosed maximum electric shock-induced Sprague-Dawley rat assessed as time of peak effect; assay type: functional; outline: as §3
Mus musculus [19] = test: Neurotoxicity in CF-1 albino mouse assessed as inability to grasp rotarod at 300 mg/kg, ip measured after 0.5 hrs by rotarod test; assay type: toxicity, organism-based; design: dose 300 mg/kg, route intraperitoneal; details: in vivo; outline: as §4
Mus musculus [20] = test: Anticonvulsant activity in CF-1 albino mouse assessed as protection against subcutaneous pentylenetetrazol-induced seizures at 300 mg/kg, ip measured after 4 hrs; assay type: functional, organism-based; design: dose 300 mg/kg
Outline: (§6)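 scPTZ test in male CF-1 mice. Compound suspended in 0.5% methylcellulose/water, ip at 30, 100 or 300 mg/kg. Pentylenetetrazole 85 mg/kg (CD97, clonic seizures lasting at least 5 s) given subcutaneously at the test time, read at 0.5 and 4 h. Value is the minimum dose protecting half or more of the animals.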

Mus musculus [21] = test: Anticonvulsant activity in CF-1 albino mouse assessed as protection against 6 Hz psychomotor seizure at 100 mg/kg, ip measured after 0.25 hrs; assay type: functional; details: route intraperitoneal
Outline: (§7)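 6-Hz psychomotor seizure in male CF-1 mice, compound suspended in 0.5% methylcellulose/water, given ip (100 or 75 mg/kg). Corneal stimulation with 0.2 ms monopolar rectangular pulses at 6 Hz for 3 s, 32 mA, constant-current device. Protected if normal exploratory behaviour resumes within 10 s. Tested 0.25–4 h after dosing; value is mice protected out of four.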

Mus musculus [22] = test: Anticonvulsant activity in CF-1 albino mouse assessed as protection against 6 Hz psychomotor seizure at 100 mg/kg, ip measured after 0.5 hrs; assay type: functional; details: route intraperitoneal; outline: as §7
Mus musculus [23] = test: Anticonvulsant activity in ip dosed CF-1 albino mouse assessed as protection from maximal electric shock-induced seizures measured after 0.5 hrs; assay type: functional; details: read-out: MED; outline: as §2
Mus musculus [24] = test: Neurotoxicity in CF-1 albino mouse assessed as myoclonic jerks at 300 mg/kg, ip measured after 0.5 hrs by rotarod test; assay type: toxicity, organism-based; design: dose 300 mg/kg, route intraperitoneal; details: in vivo
Mus musculus [25] = test: Neurotoxicity in ip dosed CF-1 albino mouse assessed as motor impairment measured after 0.5 hrs by rotarod test; assay type: toxicity, organism-based; details: in vivo; outline: as §4
Mus musculus [26] = test: Anticonvulsant activity in CF-1 albino mouse assessed as protection against 6 Hz psychomotor seizure at 100 mg/kg, ip measured after 4 hrs; assay type: functional; details: route intraperitoneal; outline: as §7
Mus musculus [27] = test: Anticonvulsant activity in ip dosed CF-1 albino mouse assessed as protection against subcutaneous pentylenetetrazol-induced seizures measured after 0.5 hrs; assay type: functional; details: read-out: MED; outline: as §6
Mus musculus [28] = test: Anticonvulsant activity in CF-1 albino mouse assessed as protection against 6 Hz psychomotor seizure at 100 mg/kg, ip measured after 1 hr; assay type: functional; details: route intraperitoneal; outline: as §7
Mus musculus [29] = test: Anticonvulsant activity in CF-1 albino mouse assessed as protection against 6 Hz psychomotor seizure at 100 mg/kg, ip measured after 2 hrs; assay type: functional; details: route intraperitoneal; outline: as §7
Mus musculus [30] = test: Anticonvulsant activity in CF-1 albino mouse assessed as protection from maximal electric shock-induced seizures at 100 mg/kg, ip measured after 0.25 hrs; assay type: functional, organism-based; design: dose 100 mg/kg
Mus musculus [31] = test: Anticonvulsant activity in CF-1 albino mouse assessed as protection from maximal electric shock-induced seizures at 100 mg/kg, ip measured after 1 hr; assay type: functional, organism-based; design: dose 100 mg/kg
Mus musculus [32] = test: Neurotoxicity in CF-1 albino mouse assessed as tonic extension at 300 mg/kg, ip measured after 0.5 hrs by rotarod test; assay type: toxicity, organism-based; design: dose 300 mg/kg, route intraperitoneal; details: in vivo; outline: as §4
Mus musculus [33] = test: Anticonvulsant activity in CF-1 albino mouse assessed as protection against subcutaneous pentylenetetrazol-induced seizures at 300 mg/kg, ip measured after 0.5 hrs; assay type: functional, organism-based; design: dose 300 mg/kg; outline: as §6
Mus musculus [34] = test: Anticonvulsant activity in CF-1 albino mouse assessed as protection from maximal electric shock-induced seizures at 300 mg/kg, ip measured after 4 hrs; assay type: functional, organism-based; design: dose 300 mg/kg; outline: as §2
Mus musculus [35] = test: Anticonvulsant activity in CF-1 albino mouse assessed as protection from maximal electric shock-induced seizures at 100 mg/kg, ip measured after 6 hrs; assay type: functional, organism-based; design: dose 100 mg/kg
Mus musculus [36] = test: Neurotoxicity in CF-1 albino mouse assessed as myoclonic jerks at 300 mg/kg, ip measured after 4 hrs by rotarod test; assay type: toxicity, organism-based; design: dose 300 mg/kg, route intraperitoneal; details: in vivo
Mus musculus [37] = test: Neurotoxicity in CF-1 albino mouse assessed as myoclonic jerks at 100 mg/kg, ip measured after 0.5 hrs by rotarod test; assay type: toxicity, organism-based; design: dose 100 mg/kg, route intraperitoneal; details: in vivo
Mus musculus [38] = test: Anticonvulsant activity in ip dosed CF-1 albino mouse assessed as protection against subcutaneous pentylenetetrazol-induced seizures measured after 4 hrs; assay type: functional; details: read-out: MED; outline: as §6
Mus musculus [39] = test: Neurotoxicity in CF-1 albino mouse assessed as motor impairment, ip measured after 4 hrs by rotarod test; assay type: toxicity, organism-based; details: in vivo

Structure (SMILES) | ED50 (Mus musculus [1]) | Activity (Rattus norvegicus [2]) | minimal effective dose (Mus musculus [3]) | Activity (Mus musculus [5]) | TD50 [7] | Ratio TD50/ED50 (Mus musculus [8]) | Activity (Rattus norvegicus [9]) | Activity (Mus musculus [10]) | Activity (Rattus norvegicus [12]) | Activity (Rattus norvegicus [13]) | Activity (Rattus norvegicus [14]) | Activity (Mus musculus [15]) | Time (Mus musculus [16]) | Activity (Rattus norvegicus [17]) | Activity (Mus musculus [20]) | Activity (Mus musculus [21]) | Activity (Mus musculus [22]) | minimal effective dose (Mus musculus [23]) | MTC (Mus musculus [25]) | Activity (Mus musculus [26]) | other results
O=C1CC(c2ccccc2Br)C(=O)N1CN1CCN(c2ccc(F)cc2)CC1 (racemic) | 79.9 mg/kg | Non-toxic | 100 mg/kg | Non-toxic | 466 mg/kg | 5.83 | 75% | Non-toxic | 50% | 25% | 25% | inactive | 4 h | 25% | – | – | – | – | – | – | ED50 (Rattus norvegicus [4]): 7.4 mg/kg; TD50 [6]: 62.4 mg/kg; Ratio TD50/ED50 (Rattus norvegicus [11]): 8.43; Time (Rattus norvegicus [18]): 4 h
O=C1CC(c2ccccc2F)C(=O)N1CN1CCN(Cc2ccccc2)CC1 (racemic) | – | – | 300 mg/kg | Non-toxic | – | – | – | – | – | – | – | – | – | – | inactive | 0% | 25% | 300 mg/kg | 300 mg/kg | 0% | Activity (Mus musculus [19]): Toxic; Activity (Mus musculus [24]): Toxic; minimal effective dose (Mus musculus [27]): 300 mg/kg; Activity (Mus musculus [28]): 0%; Activity (Mus musculus [29]): 0%
O=C1CC(c2ccccc2F)C(=O)N1CN1CCN(c2cccc(C(F)(F)F)c2)CC1 (racemic) | 41.4 mg/kg | Non-toxic | 100 mg/kg | Non-toxic | > 500 mg/kg | >12.09 | 50% | Non-toxic | 100% | 25% | 100% | – | 4 h | 100% | – | 25% | 75% | 300 mg/kg | – | 25% | Activity (Mus musculus [30]): Active; Activity (Mus musculus [28]): 0%; Activity (Mus musculus [29]): 25%; Activity (Mus musculus [31]): Active
Cl.O=C1CC(c2ccccc2Br)C(=O)N1CN1CCN(Cc2ccccc2)CC1 (racemic) | – | – | – | Non-toxic | – | – | – | – | – | – | – | inactive | – | – | inactive | – | – | – | 300 mg/kg | – | Activity (Mus musculus [32]): Toxic; Activity (Mus musculus [33]): inactive; Activity (Mus musculus [34]): inactive
O=C1CC(c2ccccc2Br)C(=O)N1CN1CCN(c2ncccn2)CC1 (racemic) | – | – | 100 mg/kg | – | – | – | – | – | – | – | – | inactive | – | – | – | – | – | – | 300 mg/kg | – | Activity (Mus musculus [35]): Active; Activity (Mus musculus [36]): Toxic; Activity (Mus musculus [37]): Toxic; minimal effective dose (Mus musculus [27]): 100 mg/kg; minimal effective dose (Mus musculus [38]): 300 mg/kg; MTC (Mus musculus [39]): 300 mg/kg

Source: ChEMBL document CHEMBL2086314, “Synthesis and anticonvulsant activity of new N-Mannich bases derived from 3-(2-fluorophenyl)- and 3-(2-bromophenyl)-pyrrolidine-2,5-diones. Part II” (Bioorg Med Chem, 2012)
